Here are results for 48 sequences from the EternaBench riboswitch data.

This series concerns MS2 coat protein. The series is described as follows: apparent Kd, MS2 coat protein; higher = weaker binding; RNA-MaP array; FMN 200 µM where present. The essentials:
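Green signal from SNAP-549-labelled MS2 coat protein was normalised to red-channel RNA signal and to the median Fmax of control clusters. The protein was titrated from 0.7 or 1.5 nM, doubling to 3 µM, without and then with constant ligand, over designs transcribed by stalled E. coli RNA polymerase on Illumina sequencing-chip clusters, in 100 mM Tris-HCl pH 7.5, 80 mM KCl, 4 mM MgCl2, BSA, DTT, yeast tRNA and Tween-20. The apparent Kd is the median of filtered per-cluster binding-curve fits.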

The mark [1] stands for this setting: designed as: ON switch for flavin mononucleotide, no ligand.
[2] abbreviates: ligand present: flavin mononucleotide, designed as: ON switch for flavin mononucleotide.
The mark [3] stands for this setting: designed as: OFF switch for flavin mononucleotide, no ligand.
[4] abbreviates: ligand present: flavin mononucleotide, designed as: OFF switch for flavin mononucleotide.

As usually defined, the apparent Kd is a dissociation constant that holds for the conditions of the assay. With “UUACUCAUGUAAGGAUAUGCAGCCGUUUCGGCUGCAGAAGGUACUAUACUACAUGAGGAUCACCCAUGUCUAUAAAAUAAAGAC”, the “apparent Kd” value by setting is: under setting [1], 0.123 µM; under setting [2], 0.0444 µM. With “CCUUUGAAGAUCCUAAAUUUCGACAUGAGGAUCACCCAUGUGCAGGAUAUCGUGCCAGUGAUGUACGAGAAGGGCCGUCUCUGC”, the “apparent Kd” value is 0.16 µM under setting [3] and 0.155 µM under setting [4]. Consider “AUCAUGUCAGGAUAUAUGACAUGGCUCUUCGGAGCAAGCUCAUAGAAGGGACAUGAGGAUCACCCAUGUAGAGC”, for which the “apparent Kd” value amounted to 0.0227 µM under setting [3] and 0.0305 µM under setting [4]. “GGUUAAUAUCGAGGAUAUGUCUAGACACAUGAGGAUCACCCAUGUAUGUGUAUAGAAGGCGAUAUUAACAGCAUGUUACAUGCC”: the “apparent Kd” value came to 0.0381 µM under setting [1] and 0.0168 µM under setting [2].

As to “UUUAUUUCGGCAGGAUAUACAUGUAUAUAUAUUCCUUCAUAUCUUAUUACAUGAGGAUCACCCAUGUAGAAGGGCCUUCUUCUC”, the “apparent Kd” value reads like this: under setting [3], 0.0384 µM; under setting [4], 0.0421 µM. The like results for “GUCACUAGAGGAUAUACAAUGGUAUAUGAUCCUAGAGACAAACAUGAGGAUCACCCAUGUAGAAGGCUAGUAUU” were, in that order, 0.155 µM and 0.0374 µM.

Regarding “UUGUUGUAUGUAGGAUAUGCAUAUUAUUAUUAUGCAGAAGGACAUGAGGAUCACCCAUGUAUGUUAUUAUUAUGUGUUAUGUGU”, the “apparent Kd” value by setting is: under setting [3], 0.044 µM; under setting [4], 0.0715 µM. Regarding “GCAACGCCUGACAUGAGGAUCACCCAUGUUAGAUUGUUAUGUCAGGAUAUAGUCUAGAAACUAGACUAGAAGGGAUAUGUUGCU”, the “apparent Kd” value runs as follows: under setting [1], 1.01 µM; under setting [2], 0.161 µM. As to “UGAUUGCCUGUAAGGAUAUCUACGGCCGUUCGCUGGGAGAAGGUACAUGAGGAUCACCCAUGUACAGUCAUGGG”, the “apparent Kd” value came to 0.0429 µM under setting [3] and 0.0935 µM under setting [4].

Consider “AGAUCCUGAGUCAGGAUAUAGAGACGGUAGUCGGGCUAGAAGGGACAUGAGGAUCACCCAUGUGGGUUCGGGCC”, for which the “apparent Kd” value by setting is: under setting [3], 0.0142 µM; under setting [4], 0.0193 µM. In the same order, the values of “CCUCUACAUGAGGAUCACCCAUGUGAGGAUAUCUCGGAGCAGCCACUUAAGGCGCUCCAGAGAAGGCACGUGUA” are 0.0196 µM and 0.0288 µM.

“CAUUAUUAUCGAGGAUAUCGUAUUGAGAUACUAUGAGAAGGCGGGAUAAACAUGAGGAUCACCCAUGUGAGCCGGAUGCUUGUG”: the “apparent Kd” value under setting [3] worked out at 0.0171 µM and the “apparent Kd” value under setting [4] is 0.0148 µM.

As to “GCCAACUCAUGAGGAUAUGGCACCUUAUUGGUGCCAGAAGGCGUGUCAAUUGACAUGAGGAUCACCCAUGUAUUAUAGUUGGCA”, the “apparent Kd” value turned out to be 0.446 µM under setting [1] and 0.0703 µM under setting [2]. In the case of “UGUCAUAAAUAGAAGGGUAGUUGGGUUUUACAUGAGGAUCACCCAUGUAUUAUAGGAUAUGUGUAAAGUUAUUAUUAAAGUAAA”, the “apparent Kd” value by setting is: under setting [3], 0.0392 µM; under setting [4], 0.0345 µM. Regarding “UUGAUUAUACAAGGAUAUCUAUUGUAAUUUCGUCUUACAUGAGGAUCACCCAUGUUAAUAUUUUUAGAGAAGGUGUAUUUUCAG”, the “apparent Kd” value runs as follows: under setting [1], 0.0399 µM; under setting [2], 0.0259 µM. For the sequence “AGCCUAGCAGGAUAUGCUCAAGAUUACAUGAGGAUCACCCAUGUGACUGGUUGUUGUCUUGCAGAAGGGCUAGGGA”, the “apparent Kd” value is, setting by setting: under setting [3], 0.0206 µM; under setting [4], 0.0468 µM. Turning to “UUAUUUAUGUAAGGAUAUCGAUUAUAUACACAUCCGACAUGAGGAUCACCCAUGUUUUAUUUUUUCGAGAAGGUACAUUGUCGG”, the “apparent Kd” value by setting is: under setting [1], 0.0765 µM; under setting [2], 0.0747 µM. “UGUGUGUUUGUGAGGAUAUGCGCGCGGAAAUGUGUGUAGAAGGCACAUGAGGAUCACCCAUGUAAGGGCGCGCG”: the “apparent Kd” value came out at 0.596 µM under setting [3] and 0.439 µM under setting [4]. The like results for “CUCGGACAUGAGGAUCACCCAUGUGAGGAUAUGGUGCUAUCGUCAUUAGACGAUUGCGUUAGAAGGCAUAUUUU” were, in that order, 0.0287 µM and 0.0271 µM.

On to “GUCAGCUCGUGAGGAUAUACAACACUGCUUCGGCAGUGUAUUAAGAUCACAUGAGGAUCACCCAUGUAGAAGGCUCGAGCUGAU”, for which the “apparent Kd” value is, setting by setting: under setting [3], 0.0146 µM; under setting [4], 0.271 µM. As for “UUUAUGUCAGGAUAUUCGGAUAGGAAAACGAAAACCUAUCCGAAGAAGGGACAUGAGGAUCACCCAUGUAAAAA”, the “apparent Kd” value by setting is: under setting [3], 0.217 µM; under setting [4], 0.151 µM. As for “AGUCGGAGCAGAGGAUAUACAUGAGGAUCACCCAUGUAAUAAAGUGAAGACUGGAAACAGUCAAUGUAGAAGGCUGCUCCGACA”, the “apparent Kd” value under setting [3] worked out at 0.0272 µM and the “apparent Kd” value under setting [4] came to 0.21 µM.

For the sequence “UGUGCUAUGUAGAAGGCAGAUCUGAUUCAGAUCUGAGGAUAUACAUGAGGAUCACCCAUGUUAUGCACCAGCACGAGAGUGCAC”, the “apparent Kd” value by setting is: under setting [3], 0.00789 µM; under setting [4], 0.0171 µM. Turning to “CAUUUGUGAGGAUAUCAGGUGUGCUAGCGUACUGGUACAUCUGAGAAGGCACAUGAGGAUCACCCAUGUUCCUC”, the “apparent Kd” value under setting [3] was determined as 0.05 µM and the “apparent Kd” value under setting [4] turned out to be 0.312 µM. With “GUGCCUUGGGAGAAGGCCGAUAGCAAAGCUAUCGGAGGAUAUCCAUACCGGAAACGGACAUGAGGAUCACCCAUGUGGCACAAA”, the “apparent Kd” value under setting [1] came out at 0.0163 µM and the “apparent Kd” value under setting [2] was determined as 0.0076 µM. As for “AAAGGUACAGGAUAUGCGUGGAAAAAGUGUAUUCAAAAAAAACAUGAGGAUCACCCAUGUAGAAGGGUACCAAA”, the “apparent Kd” value reads like this: under setting [3], 0.081 µM; under setting [4], 0.269 µM. For the sequence “AUGAGUAAAGCAGGAUAUCUAUUGUCUCUGUAACAUGAGGAUCACCCAUGUAGAGAAGGGCUAAGUCUUACUCUUCGGAGUUGA”, the “apparent Kd” value worked out at 0.0142 µM under setting [3] and 0.0137 µM under setting [4].

With “AACUUACAUGAGGAUCACCCAUGUCAGGAUAUCGAAAUUGGCUCGCAAUUGCGAGCGACGAGAAGGGACGUUUU”, the “apparent Kd” value amounted to 0.0173 µM under setting [3] and 0.0248 µM under setting [4].

In the case of “AAGAAGUCAGGAUAUGCUGCUCGUCACUUGCGUGAUGAGUAGCAGAAGGGACAUGAGGAUCACCCAUGUGGAAG”, the “apparent Kd” value is, setting by setting: under setting [3], 0.111 µM; under setting [4], 0.24 µM. “AGACCGCUACGCCGGUUUCACGCACAGGAUAUGCGGUUACAUGAGGAUCACCCAUGUGGCCAUGUGCAGAAGGGUGGUUCGUGC”: the “apparent Kd” value is, setting by setting: under setting [1], 0.0212 µM; under setting [2], 0.0149 µM.

Regarding “CUAUCGAGGUAACUCGCUAUCACACCAGAAGGGACGGAGGCACAUGAGGAUCACCCAUGUCCUAGUCAGGAUAUGGGUGAGUAG”, the “apparent Kd” value runs as follows: under setting [1], 0.0176 µM; under setting [2], 0.00507 µM. Take “CGCAAUGAUAGAGGAUAUGUUUUACAUGAGGAUCACCCAUGUGUACAUGGAUUAAUAUAUAAGUAACAGAAGGCUAUUCAUGCG”: the “apparent Kd” value runs as follows: under setting [3], 0.0167 µM; under setting [4], 0.0152 µM. Consider “GCCAGUUAUGUAGGAUAUGCGAGGCGAGCCUGAGCAGAAGGACAUGAGGAUCACCCAUGUAUUGCGGUUUAAGUUCAGAUCGCU”, for which the “apparent Kd” value came to 0.0176 µM under setting [3] and 0.0234 µM under setting [4]. As for “GGGUGCCCUGCAGAAGCGACAUGAGGAUCACCCAUGUAACGUAGAAGGGCCCGGAACUAAGGUGGGCAGGAUAUACUGUUAGGU”, under setting [3], the “apparent Kd” value is 0.00676 µM.

Regarding “CCAGAGAUAUGAGGAUAUCGAGUGGAAUACACUCGAGAAGGCAUGUGAAAACAUGAGGAUCACCCAUGUGAUCAAUACUCUGGA”, the “apparent Kd” value under setting [1] was found to be 0.176 µM and the “apparent Kd” value under setting [2] was found to be 0.0277 µM. As for “ACACAGCAAGGAUAUACAUGAGGAUCACCCAUGUGGUGGCCGUUACGGUAGGACUAGUGUAGAAGGUGCAGUGG”, the “apparent Kd” value under setting [3] is 0.519 µM and the “apparent Kd” value under setting [4] is 0.177 µM. For “GCACUGGAUGUAGGAUAUCAGGACGAUAAGUCCUGAGAAGGACAUGAGGAUCACCCAUGUCCUAAAACCAGUGCAUAUAAUAUA”, the “apparent Kd” value runs as follows: under setting [3], 0.0144 µM; under setting [4], 0.0167 µM. As to “GCCGCCCGAUCUGGCUUUUGGGCUAGAAGGGCAUAUGUGGUUCAGGACAUGAGGAUCACCCAUGUGCAGGAUAUAGCCCACCGC”, the “apparent Kd” value was 0.0251 µM under setting [3] and 0.053 µM under setting [4]. On to “CGUGUCAUCGAGAAGGCCUCAACAUGAGGAUCACCCAUGUUGUAAUAUGGGAGGAUAUCGAUGAUACAGCUACGUUUCGUAGCA”, for which the “apparent Kd” value is, setting by setting: under setting [1], 0.0211 µM; under setting [2], 0.00603 µM. Consider “UGUCGGAGCAGAGGAUAUUACAUGAGGAUCACCCAUGUAUGAACCAAUAGCUCGAAACAGCAAUGUAAGAAGGCUGCUCCGACA”, for which the “apparent Kd” value amounted to 0.00638 µM under setting [3] and 0.0699 µM under setting [4].

Consider “AGUGUCAUCGAGAAGGCCUCAACAUGAGGAUCACCCAUGUUGAAAAGUGGGAGGAUAUCGAUGAUACAGCUACGUUUCGUAGCA”, for which the “apparent Kd” value reads like this: under setting [1], 0.00979 µM; under setting [2], 0.00498 µM. Consider “AAUAUGAGCUGGAAUAACCUCAAAACAUGAGGAUCACCCAUGUAGGAUAUCAGCACGAUAAGUGCUGAGAAGGACAACCAGCUC”, for which the “apparent Kd” value was determined as 0.0139 µM under setting [3] and 0.0181 µM under setting [4]. For “UUGAAUUGAAACAUGAGGAUCACCCAUGUGUCAUAAUUGACAUAGGAUAUGCUUAUACUUUUAAAGCAGAAGGAUGACGAUACU”, the “apparent Kd” value under setting [1] stood at 0.0238 µM and the “apparent Kd” value under setting [2] was determined as 0.0088 µM.

As for “CACAUGGUUACAGGAUAUGUUAGGUUGCAGUUGAUUGGUUAUUAAAAUAUUACAGAAGGGUAAGACAUGAGGAUCACCCAUGUG”, the “apparent Kd” value by setting is: under setting [1], 0.175 µM; under setting [2], 0.0975 µM.

On to “UCGCUGCGAGGAUAUACAUGAGGAUCACCCAUGUACGGGUCCGGGUUUGAGUUGAUGAGUAGAAGGCGCAGUGA”, for which the “apparent Kd” value was 0.0947 µM under setting [3] and 0.0861 µM under setting [4]. On to “GUGGUGCAUAUACGUGGAUGUACAUGAGGAUCACCCAUGUAAGAGGAUAUGCGGAUACUAGCUCAGCAGAAGGCUUACAACUGA”, for which the “apparent Kd” value by setting is: under setting [3], 0.0113 µM; under setting [4], 0.041 µM. In the same order, the values of “GCAUGGUAUGAGAAGGCAUAUUUAAUCUAACAACAUGUUUACAUGAGGAUCACCCAUGUUACCAAUGAGGAUAUCAUACCGUGC” are 0.00731 µM and 0.00728 µM. As for “GCGUAACAUGAGGAUCACCCAUGUGCCCGAGAAUUCGGGCCGAGAAGGGUGACCGGACGUAUGGCACAGGAUAUCGACGUUGUG”, the “apparent Kd” value under setting [1] worked out at 0.0252 µM and the “apparent Kd” value under setting [2] is 0.0121 µM.
